For 23 molecules, Ki, half-life and Excreted glucose results are on record in ChEMBL document CHEMBL1137899, “Glycosylated dihydrochalcones as potent and selective sodium glucose co-transporter 2 (SGLT2) inhibitors” (Bioorg Med Chem Lett, 2004).

In series [1] the target is T1, Sodium/glucose cotransporter 2 (Homo sapiens, UniProt P31639).
T1 sequence (P31639 whole entry): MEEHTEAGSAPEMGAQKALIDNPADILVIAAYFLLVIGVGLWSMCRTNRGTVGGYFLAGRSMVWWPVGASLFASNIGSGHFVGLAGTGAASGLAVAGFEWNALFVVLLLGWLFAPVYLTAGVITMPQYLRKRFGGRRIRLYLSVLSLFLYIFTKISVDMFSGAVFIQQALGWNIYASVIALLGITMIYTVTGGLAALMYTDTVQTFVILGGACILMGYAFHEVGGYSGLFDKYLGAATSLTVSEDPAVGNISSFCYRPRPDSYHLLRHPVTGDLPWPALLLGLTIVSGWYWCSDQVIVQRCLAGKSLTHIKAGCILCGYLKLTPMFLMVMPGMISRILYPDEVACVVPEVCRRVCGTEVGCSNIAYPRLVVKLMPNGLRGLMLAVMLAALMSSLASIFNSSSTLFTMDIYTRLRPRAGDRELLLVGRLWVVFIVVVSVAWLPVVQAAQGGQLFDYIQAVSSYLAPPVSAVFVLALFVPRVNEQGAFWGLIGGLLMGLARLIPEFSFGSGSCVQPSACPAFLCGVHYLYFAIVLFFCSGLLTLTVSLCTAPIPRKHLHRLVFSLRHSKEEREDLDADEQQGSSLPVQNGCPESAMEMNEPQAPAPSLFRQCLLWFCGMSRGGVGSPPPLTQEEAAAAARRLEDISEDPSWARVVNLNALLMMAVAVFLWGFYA
Briefly: In vitro inhibition of Na-dependent [14C]AMG uptake in CHO-K1 cells expressing human sodium glucose co-transporter 2. The class given is functional, cell-based. In outline: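 CHO-K1 cells overexpressing human SGLT2 pre-treated with compound for 15 min with or without NaCl, then labelled with 14C-alpha-methylglucopyranoside (AMG, nonmetabolizable glucose analogue); sodium-dependent uptake of label measured.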

The nature of series [2]: Metabolic half-life as a measure of human liver microsomal stability was determined at 5 uM. The class given is ADME. As to conditions: liver microsomes.
The nature of series [3]: (§1) In vivo ability to induce urinary glucose excretion in male Zucker Diabetic Fatty (ZDF) rats at 3 mg/kg i.v. dose. The class given is ADME, organism-based, Urine. As to conditions: rat, iv. Also on record: dose 3 mg/kg, route intravenous. In outline:
(§2)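 Male ZDF rats, 7–8 weeks, fasted 12 h; compound or vehicle (10% Solutol) given i.v. at 2 mL/kg. Oral glucose challenge (4 mL/kg of 50% solution) 1 h later, rats then placed in metabolism cages with free water access; urine collected for 4 h, glucose quantified with Trinder reagent.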

For the next series, the system named is Rattus norvegicus. The description is as §1. The class given is functional, Urine. As to conditions: route intravenous. In outline: as §2

Molecule `O=C(CCc1ccc2ccccc2c1)c1c(O)cc(F)cc1O[C@@H]1O[C@H](CO)[C@@H](O)[C@H](O)[C@H]1O` gave a Ki in series [1] of 70 nM.

`CC(C)c1cc(O)c(C(=O)CCc2ccc3ccccc3c2)c(O[C@@H]2O[C@H](CO)[C@@H](O)[C@H](O)[C@H]2O)c1`: the Ki in series [1] stood at 150 nM. As for `Cc1cc(O)c(C(=O)CCc2ccc3occc3c2)c(O[C@@H]2O[C@H](CO)[C@@H](O)[C@H](O)[C@H]2O)c1`, the Ki in series [1] was 4 nM. Also, the half-life at 5 µM in series [2] stood at 24 min. In series [3], this molecule registered an Excreted glucose of 1189 mg.

Consider `Cc1cc(O)c(C(=O)CCc2ccsc2)c(O[C@@H]2O[C@H](CO)[C@@H](O)[C@H](O)[C@H]2O)c1`, for which affinity in series [1] was put at a Ki of 70 nM. `CCOc1ccc(CCC(=O)c2c(O)cc(CC)cc2O[C@@H]2O[C@H](CO)[C@@H](O)[C@H](O)[C@H]2O)cc1`: the Ki in series [1] came to 30 nM. Also, the half-life at 5 µM in series [2] is > 45 min. `CCc1cc(O)c(C(=O)CCc2ccc3ccccc3c2)c(O[C@@H]2O[C@H](CO)[C@@H](O)[C@H](O)[C@H]2O)c1`: the Ki in series [1] came to 10 nM. For the molecule `Cc1cc(O)c(C(=O)CCc2ccoc2)c(O[C@@H]2O[C@H](CO)[C@@H](O)[C@H](O)[C@H]2O)c1`, the affinity in series [1], expressed as Ki, was 230 nM. Take `O=C(CCc1ccc2ccccc2c1)c1c(O)cc(Cl)cc1O[C@@H]1O[C@H](CO)[C@@H](O)[C@H](O)[C@H]1O`: in series [1], the affinity corresponds to a Ki of 30 nM. The same measure, in the same setting: with `Cc1cc(N)c(C(=O)CCc2ccc3c(c2)OCCO3)c(O[C@@H]2O[C@H](CO)[C@@H](O)[C@H](O)[C@H]2O)c1` the figure was 290 nM; with `O=C(CCc1ccc2c(c1)OCCO2)c1c(O)cc(Cl)cc1O[C@@H]1O[C@H](CO)[C@@H](O)[C@H](O)[C@H]1O`, 20 nM.

`Cc1cc(O)c(C(=O)CCc2ccc3c(c2)OCCO3)c(O[C@@H]2O[C@H](CO)[C@@H](O)[C@H](O)[C@H]2O)c1` came in with an Excreted glucose in the series with Rattus norvegicus of 608 mg. Moreover, the Ki in series [1] is 9 nM. The half-life at 5 µM in series [2] was > 45 min. With `CCOc1ccc(CCC(=O)c2c(O)cc(C(C)C)cc2O[C@@H]2O[C@H](CO)[C@@H](O)[C@H](O)[C@H]2O)cc1`, in series [1], the Ki turned out to be 110 nM. As to `CCOc1ccc(CCC(=O)c2c(O)cc(C)cc2O[C@@H]2O[C@H](CO)[C@@H](O)[C@H](O)[C@H]2O)cc1`, affinity in series [1] was put at a Ki of 10 nM. In addition, the half-life at 5 µM in series [2] is > 45 min.

Consider `Cc1cc(O)c(C(=O)CCc2ccc3ccccc3c2)c(O[C@@H]2O[C@H](CO)[C@@H](O)[C@H](O)[C@H]2O)c1`, for which the Ki in series [1] turned out to be 10 nM. The same measure, in the same setting: then `Cc1cc(O)c(C(=O)CCC2CCCCC2)c(O[C@@H]2O[C@H](CO)[C@@H](O)[C@H](O)[C@H]2O)c1`, with 40 nM; and `CCc1cc(O)c(C(=O)CCc2ccc3c(c2)OCCO3)c(O[C@@H]2O[C@H](CO)[C@@H](O)[C@H](O)[C@H]2O)c1`, with 10 nM; and `CCOc1ccc(CCC(=O)c2c(N)cc(C)cc2O[C@@H]2O[C@H](CO)[C@@H](O)[C@H](O)[C@H]2O)cc1`, with 1280 nM. Still for that read-out and setting: with `Cc1cc(N)c(C(=O)CCc2ccc3ccccc3c2)c(O[C@@H]2O[C@H](CO)[C@@H](O)[C@H](O)[C@H]2O)c1` the figure was 520 nM; with `CCOc1ccc(CCC(=O)c2c(O)cc(Cl)cc2O[C@@H]2O[C@H](CO)[C@@H](O)[C@H](O)[C@H]2O)cc1`, 80 nM; with `CCOc1ccc(CCC(=O)c2c(Cl)cccc2O[C@@H]2O[C@H](CO)[C@@H](O)[C@H](O)[C@H]2O)cc1`, > 1700 nM.

Molecule `CC(C)c1cc(O)c(C(=O)CCc2ccc3c(c2)OCCO3)c(O[C@@H]2O[C@H](CO)[C@@H](O)[C@H](O)[C@H]2O)c1` displayed a Ki in series [1] of 20 nM. On to `O=C(CCc1ccc2ccccc2c1)c1c(Cl)cccc1O[C@@H]1O[C@H](CO)[C@@H](O)[C@H](O)[C@H]1O`, for which the Ki in series [1] was > 1700 nM.

For the molecule `O=C(CCc1ccc2c(c1)OCCO2)c1c(Cl)cccc1O[C@@H]1O[C@H](CO)[C@@H](O)[C@H](O)[C@H]1O`, the Ki in series [1] is > 1700 nM.

Broadly, the Ki is the equilibrium dissociation constant of an inhibitor or competing ligand from its target. Low readings indicate higher affinity, high ones lower affinity. What is called half-life is how long it takes for the measured level to halve. Read a low half-life as rapid decline.
